Assay outcomes (PubChem)
Most compounds without a hit are left out; they make up all but 9.6% or so of the library.
BaF3 parental: parental Ba/F3 cell viability inhibition, counter-screen for JAK2V617F inhibitor project, murine pro-B, CellTiter-Glo luminescence | CellTiter-Glo ATP luminescence | AID 1486, 2009 | inhibition, % at 5.6 µM | 1.1% of 220,000 active;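 active = inhibition above a per-campaign cutoff, the mean inhibition of all tested compounds plus 3 SD, cut at about 27% in these data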;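 note: 0% = DMSO wells and 100% = JAK Inhibitor I control wells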
MT stabilizer: microtubule stabilizers in HeLa cells, primary screen, imaging, high-content imaging | HeLa tubulin immunostaining HCS, 24 h; share of cells brighter than vehicle mean+2SD | % tubulin-high responders, % at 10 µM | AID 2205, 2009 | 0.83% of 200,000 active;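 active = plate Z-score above 3 for both tubulin-high and condensed-nucleus cell shares, with cell loss under 80%, at 10 µM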;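 note: anti alpha tubulin signal scored within the nucleus-defined area of each cell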
L major viab: Leishmania major promastigote growth inhibition, primary screen; 9% of 200,000 active; Leishmania major promastigotes, resazurin fluorescence viability; inhibition, % at 10 µM; in the data active = inhibition above about 50%;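 note: promastigotes grown with compound for 44 hours at 28 °C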
bCat nuc transl: modulators of beta-catenin nuclear translocation, primary screen, imaging, HeLa cells, immunofluorescence, high-content; nuclear translocation activity, % at 5 µM; 0.3% of 190,000 active;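 active = nuclear translocation activity above 50% at 5 µM, with a well cell count of 50 or more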;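 note: per-cell ratio of nuclear to cytoplasmic median beta-catenin stain intensity; plate controls were DMSO negative control for no effect and GSK-3 inhibitor IX positive control for full effect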
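assay system = human HeLa cells, endogenous beta-catenin | times = compound treatment 24 h, 37°C, 5% CO2 | detection = Anti-beta-catenin immunofluorescence on PFA-fixed, Triton-permeabilized cells, DAPI nuclei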
Ba/F3 V617F tox: reduced viability of JAK2V617F-dependent Ba/F3 cells, primary screen, JAK2V617F inhibitor project, cell-based, Ba/F3 EpoR-JAK2V617F, luminescence; ATP luminescence; inhibition, % at 5.6 µM; 1.1% of 220,000 active;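 active = inhibition above the campaign mean plus 3 SD over all tested compounds, cut at about 24% in these data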;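 note: cytokine-independent growth of Ba/F3 cells driven by EpoR plus mutant JAK2; 0% = DMSO-treated cells and 100% = JAK inhibitor I control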
APP transl inh: inhibitors of APP translation via 5'UTR reporter, primary screen, APP 5'UTR luciferase, SH-SY5Y cells; SH-SY5Y APP 5'UTR-luciferase reporter, luminescence; inhibition, % at 2 µM; 0.82% of 190,000 active; AID 1285, 2008;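 active = inhibition above a set limit, derived from the sample mean plus 3 SD, cut at about 45% in these data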
* hit, by the source's call.

Screening O=C(O)c1cc(-c2ccccc2)on1 returned BaF3 parental 7, MT stabilizer 2, L major viab -2, Ba/F3 V617F tox 4 and APP transl inh 3.
For NC(=O)C12CCCC(Br)(CCC1)C2 the results were BaF3 parental 2, bCat nuc transl 2 and Ba/F3 V617F tox 1.
For C/C(=N\NC(=O)C1COc2ccccc2O1)c1ccccn1 (centres undefined) the results were BaF3 parental 6, MT stabilizer 2, L major viab 99*, bCat nuc transl 10, Ba/F3 V617F tox 0 and APP transl inh 45.
Cc1ccc2cc(CN(Cc3nnnn3Cc3ccco3)CC3CCCO3)c(=O)[nH]c2c1C (centres undefined) was read as BaF3 parental 7, MT stabilizer 3, L major viab 2, bCat nuc transl 0, Ba/F3 V617F tox 4 and APP transl inh -22.
Cc1cc(/C=N/n2cnnc2)c(C)n1-c1ccc(Cl)cc1 was read as BaF3 parental 5, MT stabilizer 3, L major viab 28, bCat nuc transl 4, Ba/F3 V617F tox 6 and APP transl inh -3.
For O=C(CCc1nnc(COc2ccccc2)o1)NCCc1cccs1 the results were BaF3 parental 6, MT stabilizer 3, L major viab -5, bCat nuc transl 2, Ba/F3 V617F tox -1 and APP transl inh -23.
O=C(Nc1ccccc1)N1CCc2c([nH]c3ccccc23)C1C(F)(F)F (centres undefined) was read as BaF3 parental 0, bCat nuc transl -2 and Ba/F3 V617F tox -2.
O=C(Cc1cccs1)NCc1ccc2c(c1)OCO2 was read as BaF3 parental 0, MT stabilizer 3, L major viab -3, bCat nuc transl 0, Ba/F3 V617F tox -3 and APP transl inh -1.
`COC(=O)[C@@H](NC(=O)N1CCC(C)CC1)C(C)C` gave BaF3 parental 2, bCat nuc transl -1 and Ba/F3 V617F tox -3.
Cc1ccc[n+](C(C)C(=O)c2ccc(-c3ccccc3)cc2)c1 (centres undefined) was read as BaF3 parental 69*, MT stabilizer 3, L major viab 98*, bCat nuc transl -3, Ba/F3 V617F tox 58* and APP transl inh -9.
Cc1ccc(O)c(C(=O)c2coc(=N)c(C(=O)NC(C)C)c2)c1 was read as BaF3 parental 3, MT stabilizer 2, L major viab 71*, bCat nuc transl 2, Ba/F3 V617F tox 0 and APP transl inh 4.
COc1cccc(N2CCN(c3c(C#N)c(C(F)(F)F)nn3C)CC2)c1 was read as BaF3 parental 7, MT stabilizer 2, L major viab 80*, bCat nuc transl -3, Ba/F3 V617F tox 4 and APP transl inh 13.
Screening CC(C)c1ccc(CNCc2ccccc2)cc1 returned BaF3 parental 0, MT stabilizer 1, L major viab 80*, Ba/F3 V617F tox -4 and APP transl inh -18.
`O=C(CCN1C(=O)COc2ccccc21)N1CCN(c2ccccn2)CC1` gave BaF3 parental 88*, MT stabilizer 3, L major viab 1, Ba/F3 V617F tox 3 and APP transl inh 18.
Screening Cc1ccc(C(=O)OCC(=O)Nc2ccccc2Sc2ccccc2)cc1C returned BaF3 parental 6, MT stabilizer 1, L major viab 62*, Ba/F3 V617F tox 3 and APP transl inh -4.
COc1cc(C)c(S(=O)(=O)N2CCN=C2c2ccccc2)cc1C was read as BaF3 parental 3, MT stabilizer 4, L major viab 94*, bCat nuc transl -6, Ba/F3 V617F tox -3 and APP transl inh -2.
For CCOC(=O)c1cnc2c(C(=O)OC)cccc2c1NCc1ccco1 the results were BaF3 parental 2, MT stabilizer 6, L major viab 51*, Ba/F3 V617F tox 7 and APP transl inh 1.
`Cc1cc(C)n2nc(/C(C#N)=C/c3ccccc3)c(C#N)c2n1` gave BaF3 parental 1, MT stabilizer 1, L major viab 4, bCat nuc transl -1 and Ba/F3 V617F tox -1.
CCO[C@@H]1OC(C(=O)NCc2ccccc2)=C[C@H](c2csc3ccccc23)[C@H]1CCCO was read as BaF3 parental 4, MT stabilizer 2, L major viab 34, bCat nuc transl -1, Ba/F3 V617F tox 3 and APP transl inh -10.
CC(C(=O)NCc1ccc(F)cc1)c1ccc([N+](=O)[O-])cc1 (centres undefined) was read as BaF3 parental 13, MT stabilizer 4, L major viab -1, bCat nuc transl -1, Ba/F3 V617F tox 3 and APP transl inh 13.
Screening CC1C2=C(CCCC2=O)N(c2cccc3ccccc23)C2=C1C(=O)CCC2 returned BaF3 parental 4, MT stabilizer 2, L major viab 55*, Ba/F3 V617F tox 1 and APP transl inh 6.
Screening CC1=CC(C)(C)Nc2ccc(OC(=O)CN3C(=O)c4ccccc4C3=O)cc21 returned BaF3 parental 3, MT stabilizer 7, L major viab 101*, bCat nuc transl 4, Ba/F3 V617F tox 6 and APP transl inh 42.
For COc1ccc(-c2cc(-c3ccco3)[nH]c(=O)c2C#N)cc1OC the results were BaF3 parental -4, bCat nuc transl 1 and Ba/F3 V617F tox 1.
Screening COc1c(/C=N/Nc2ccc(C(=O)O)cc2)c(CCN(C)C(C)=O)cc2c1OCO2 returned BaF3 parental -4, bCat nuc transl -1 and Ba/F3 V617F tox 0.
For COc1ccc(OC)c(Nc2ncnc3c2cnn3-c2cccc(C)c2)c1 the results were BaF3 parental 3, MT stabilizer 35*, L major viab 18, bCat nuc transl 1, Ba/F3 V617F tox 0 and APP transl inh 16.
`CCOC(=O)C(C)Oc1ccccc1C1NC(=O)NC(C)=C1C(=O)Nc1ccc(C)c(C)c1` (centres undefined) gave BaF3 parental 2, MT stabilizer 1, L major viab 76*, Ba/F3 V617F tox -3 and APP transl inh -4.
Screening CC1=C(C)CC(C(=O)Nc2nc(-c3ccc(C)cc3C)c(C)s2)C(C(=O)O)C1 (centres undefined) returned BaF3 parental 3, MT stabilizer 1, L major viab -5, bCat nuc transl -2, Ba/F3 V617F tox 2 and APP transl inh -9.
Screening CS(=O)(=O)N(CC(=O)Nc1ccccc1C(=O)N1CCOCC1)c1ccc(Cl)cc1 returned BaF3 parental 3, bCat nuc transl 0 and Ba/F3 V617F tox -4.
